Results published in ChEMBL document CHEMBL2384980, “Development of cell-active non-peptidyl inhibitors of cysteine cathepsins” (Bioorg Med Chem, 2013).
Values belong to the compound of their own block, whether it stands above or below them. Activity calls are given as the source filed them. The calls are words filed in the database; no cut-off is given here.

What was measured:
[1] = biological target: T1, Cathepsin B (Homo sapiens, UniProt P07858); test: Inhibition of human liver cathepsin B
How it was run: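 Human liver cathepsin B (175 nM final) activated 10 min in 100 mM sodium phosphate pH 6.0 with 5 mM DTT, 1 mM Na2EDTA, then incubated with inhibitor (5% DMSO) at 30 °C under pseudo-first-order conditions. Aliquots diluted 17.5-fold into 3 mM Z-RR-pNA; initial rates read at 405 nm. Screening used 500 µM inhibitor with residual activity after 10 min.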

[2] = biological target: T1, Cathepsin B; test: Time dependent inhibition of human liver cathepsin B using Z-RR-para-nitroanilide as substrate at 500 uM
How it was run: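 Screening: human liver cathepsin B (175 nM) activated in 100 mM sodium phosphate pH 6.0, 5 mM DTT, 1 mM EDTA, incubated with 500 µM inhibitor (5% DMSO) at 30 °C for 10 min; aliquot diluted 17.5-fold into 3 mM Z-RR-pNA, residual activity from initial rates at 405 nm.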

[3] = biological target: T1, Cathepsin B; test: Inhibition of human liver cathepsin B using Z-RR-para-nitroanilide as substrate assessed as reversible equilibrium binding constant by Kitz-Wilson plot analysis
How it was run: (§1)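 Cathepsin B (175 nM, pH 6.0 phosphate, DTT/EDTA, 30 °C, 5% DMSO) inactivated at 25, 50, 75, 100 and 150 µM inhibitor; residual activity with 3 mM Z-RR-pNA at intervals. kobs from single-exponential fit of activity vs time at each concentration; Ki and ki from Kitz–Wilson analysis.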

[4] = biological target: Cathepsin S (Homo sapiens) (UniProt P25774); test: Inhibition of cathepsin S in human MDA-MB-231 cells assessed as increase in E-cadherin levels at 1 to 5 uM after 30 mins by Western blotting analysis; format: cell-based
Chain of Cathepsin S (Homo sapiens) (P25774 115-331 limits assumed): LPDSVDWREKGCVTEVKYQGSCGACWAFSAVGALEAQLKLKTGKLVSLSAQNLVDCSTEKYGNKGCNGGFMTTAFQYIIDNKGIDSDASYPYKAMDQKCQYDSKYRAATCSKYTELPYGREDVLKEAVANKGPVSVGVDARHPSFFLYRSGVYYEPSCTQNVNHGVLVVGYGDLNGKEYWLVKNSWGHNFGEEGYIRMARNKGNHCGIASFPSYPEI

[5] = biological target: T1, Cathepsin B; test: Inhibition of human liver cathepsin B using Z-RR-para-nitroanilide as substrate
How it was run: (§2)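 Human liver cathepsin B (175 nM final) activated 10 min in 100 mM sodium phosphate pH 6.0, 5 mM DTT, 1 mM EDTA; inhibitor added (5% DMSO, pseudo-first order) at 30 °C. Aliquots diluted 17.5-fold into assay with 3 mM Z-RR-pNA; initial rates at 405 nm give residual activity over time.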

[6] = organism: Homo sapiens; test: Selectivity ratio of Kinact for human liver cathepsin B to Kinact for human cathepsin D
[7] = biological target: T1, Cathepsin B; test: Inhibition of cathepsin B in human MDA-MB-231 cells using Z-RR-AMC as substrate at 20 uM preincubated for 20 mins prior to substrate addition measured after 10 mins by confocal microscopic analysis; format: cell-based
How it was run: (§3)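 Live-cell confocal imaging of MDA-MB-231 cells on poly-D-lysine glass dishes in phenol-red-free medium with 15 mM HEPES plus Oxyrase/10 mM lactate. Cells treated with 0.1% DMSO or inhibitor 20 min at 37 °C, then Z-RR-AMC (25 µM final) for 10 min. […]; average whole-cell fluorescence, 8-10 cells per experiment, three independent experiments.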

[8] = biological target: Cathepsin S (Homo sapiens) (UniProt P25774); test: Inhibition of human cathepsin S using Z-VVR-AMC as substrate
How it was run: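 Human cathepsin S (134.6 nM final) activated 10 min in 100 mM potassium phosphate pH 6.5, 5 mM DTT, 5 mM EDTA; inactivated with inhibitor at 75 µM. Aliquots at intervals into buffer (8% DMSO) with 250 µM Z-VVR-AMC, Ex/Em 365/440 nm. Second-order constant = kobs/[I].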

[9] = biological target: T1, Cathepsin B; test: Time dependent inhibition of human liver cathepsin B using Z-RR-para-nitroanilide as substrate; how it was run: as §2
[10] = biological target: T2, Cathepsin G (Homo sapiens) (UniProt P08311); test: Inhibition of human cathepsin G using Suc-AAPF-pNA as substrate
T2 sequence (whole entry): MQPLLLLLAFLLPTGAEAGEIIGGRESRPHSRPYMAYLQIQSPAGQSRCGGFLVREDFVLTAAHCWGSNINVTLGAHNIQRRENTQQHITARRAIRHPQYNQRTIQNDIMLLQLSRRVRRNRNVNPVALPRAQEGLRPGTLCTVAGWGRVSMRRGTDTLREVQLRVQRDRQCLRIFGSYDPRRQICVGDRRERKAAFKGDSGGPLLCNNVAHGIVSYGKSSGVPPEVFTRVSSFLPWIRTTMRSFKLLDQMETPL
How it was run: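 Human cathepsin G (7.66 nM final) activated 15 min in 20 mM Tris-HCl pH 7.4, 500 mM NaCl; inhibitor added, aliquots at intervals into buffer with 3.4 mM Suc-AAPF-pNA. Time-dependent inhibition examined up to 1 mM over 1 h.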

[11] = biological target: T1, Cathepsin B; test: Irreversible inhibition of human liver cathepsin B after 10 mins by mass spectrophotometric analysis
How it was run: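 Activated cathepsin B incubated with inhibitor (800 µM) or 5% DMSO control for 10 min under kinetic-study conditions; samples mixed 1:9 with saturated α-cyano-4-hydroxycinnamic acid and analysed by MALDI mass spectrometry, positive linear mode.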

[12] = organism: Homo sapiens; test: Selectivity ratio of Kinact for human liver cathepsin B to Kinact for human cathepsin S
[13] = biological target: Cathepsin S (Homo sapiens) (UniProt P25774); test: Inhibition of cathepsin S in human MDA-MB-231 cells assessed as increase in E-cadherin levels after 20 mins by immunofluorescence assay; format: cell-based
How it was run: (§4)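 MDA-MB-231 cells (IMDM, 10% FBS, 37 °C, 5% CO2) on glass coverslips 24 h, treated 20 min at 37 °C with vehicle (0.1% DMSO) or inhibitor. Fixed in 3.7% PFA, permeabilized, blocked, mouse anti-E-cadherin (1:100) overnight at 4 °C, then Alexa 594 secondary, Hoechst nuclei. Mean peripheral fluorescence intensity, 28 cells per condition, three independent experiments.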

[14] = biological target: T1, Cathepsin B; test: Inhibition of human liver cathepsin B using Z-RR-para-nitroanilide as substrate in presence of leupeptin
How it was run: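 Active-site protection: cathepsin B inactivation (175 nM, pH 6.0 phosphate buffer with DTT/EDTA, 30 °C, 5% DMSO) run in presence of leupeptin (40 nM); residual activity measured with 3 mM Z-RR-pNA at 405 nm.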

[15] = tested on: MDA-MB-231; test: Inhibition of cathepsin in human MDA-MB-231 cells assessed as decrease in cell migratory behavior after 6 hrs by microscopic analysis; format: cell-based
How it was run: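 MDA-MB-231 cells plated as concentric circles through a sedimentation manifold on BSA-coated glass slide; after manifold removal, treated with 0.05% DMSO or inhibitor (10 and 20 µM) for 6 h at 37 °C. Images at t0 and t6; motility taken as change in total area (µm2), mean ± S.D. of triplicates.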

[16] = biological target: T1, Cathepsin B; test: Inhibition of human liver cathepsin B in presence of azide ion
[17] = biological target: T3, Cathepsin F (Homo sapiens) (UniProt Q9UBX1); test: Inhibition of human cathepsin F using Z-FR-AMC as substrate
T3 sequence (whole entry): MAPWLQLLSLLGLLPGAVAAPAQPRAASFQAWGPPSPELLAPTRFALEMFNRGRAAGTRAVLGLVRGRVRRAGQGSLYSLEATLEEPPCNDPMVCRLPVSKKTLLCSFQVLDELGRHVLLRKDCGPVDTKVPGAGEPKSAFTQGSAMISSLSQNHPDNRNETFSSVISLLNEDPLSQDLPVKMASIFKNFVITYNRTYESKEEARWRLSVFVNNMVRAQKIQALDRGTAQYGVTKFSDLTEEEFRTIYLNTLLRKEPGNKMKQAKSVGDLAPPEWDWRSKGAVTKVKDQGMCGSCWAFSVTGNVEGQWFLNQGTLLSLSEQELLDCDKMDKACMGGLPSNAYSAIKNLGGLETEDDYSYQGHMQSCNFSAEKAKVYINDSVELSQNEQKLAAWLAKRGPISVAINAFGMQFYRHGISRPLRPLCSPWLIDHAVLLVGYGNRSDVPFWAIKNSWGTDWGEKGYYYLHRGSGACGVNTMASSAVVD
How it was run: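 Human cathepsin F (10.8 nM final) activated 10 min at 25 °C in 50 mM potassium phosphate pH 6.5, 2.5 mM DTT, 2.5 mM EDTA, 1.0 mg/ml BSA; inhibitor added, aliquots at intervals into assay with 3 µM Z-FR-AMC at 25 °C. Second-order constant = kobs divided by inhibitor concentration.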

[18] = Half life of the compound at 2.5 mM at pH 7.4 by NMR spectrophotometric analysis; format: physicochemical
How it was run: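 Hydrolytic stability by NMR: stock in deuterated DMSO added to deuterated phosphate buffer, pH 7.4 (D2O), final 2.5 mM, pseudo-first order. Spectra recorded at intervals; integrations of starting and final species compared, data fitted to single exponential decay, t1/2 = 0.693/k.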

[19] = biological target: T4, Tyrosine-protein phosphatase non-receptor type 1 (Homo sapiens) (UniProt P18031); test: Inhibition of human PTP1B
T4 sequence (whole entry): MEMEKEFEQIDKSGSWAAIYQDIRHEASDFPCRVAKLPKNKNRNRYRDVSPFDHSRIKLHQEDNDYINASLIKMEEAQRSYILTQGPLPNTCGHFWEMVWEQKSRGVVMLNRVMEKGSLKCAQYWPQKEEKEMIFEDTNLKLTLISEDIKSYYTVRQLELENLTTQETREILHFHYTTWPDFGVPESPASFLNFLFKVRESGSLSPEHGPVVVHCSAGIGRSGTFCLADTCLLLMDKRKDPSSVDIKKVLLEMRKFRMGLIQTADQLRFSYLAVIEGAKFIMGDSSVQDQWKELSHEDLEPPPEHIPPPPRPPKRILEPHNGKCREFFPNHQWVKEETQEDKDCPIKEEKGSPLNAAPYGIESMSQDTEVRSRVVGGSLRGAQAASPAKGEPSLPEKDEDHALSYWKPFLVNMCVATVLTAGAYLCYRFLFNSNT

[20] = biological target: T1, Cathepsin B; test: Inhibition of cathepsin B in human MDA-MB-231 cells assessed as increase in E-cadherin levels at 1 to 5 uM after 30 mins by Western blotting analysis; format: cell-based
[21] = organism: Homo sapiens; test: Selectivity ratio of Kinact for human liver cathepsin B to Kinact for human cathepsin F
[22] = biological target: T1, Cathepsin B; test: Inhibition of cathepsin B in human MDA-MB-231 cells using Z-RR-AMC as substrate preincubated for 20 mins prior to substrate addition measured after 10 mins by confocal microscopic analysis; format: cell-based; how it was run: as §3
[23] = biological target: Trypsin (Homo sapiens) (UniProt P07477+P07478+P35030); test: Inhibition of trypsin (unknown origin) using N-alpha-benzoyl-DL-arginine-p-nitroanilide as substrate; format: protein assay
How it was run: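 Trypsin freshly prepared in 1 mM HCl, pre-activated (190–200 U/µl final), inhibitor added; aliquots at intervals into 67 mM sodium phosphate with 3 mM BAPNA, initial rate at 410 nm. Time-dependent inhibition examined up to 1 mM over 1 h.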

[24] = biological target: T1, Cathepsin B; test: Inhibition of cathepsin B in human MDA-MB-231 cells assessed as increase in E-cadherin levels after 20 mins by immunofluorescence assay; format: cell-based; how it was run: as §4
[25] = biological target: T1, Cathepsin B; test: Irreversible inhibition of human liver cathepsin B using Z-RR-para-nitroanilide as substrate measured after dilution of compound-inactivated enzyme complex
[26] = tested on: MDA-MB-231; test: Inhibition of cathepsin in human MDA-MB-231 cells assessed as change in cellular morphology at 20 uM by microscopic analysis; format: cell-based
[27] = biological target: T1, Cathepsin B; test: Inhibition of human liver cathepsin B using Z-RR-para-nitroanilide as substrate assessed as first-order inactivation rate constant by Kitz-Wilson plot analysis; how it was run: as §1
[28] = biological target: Cathepsin D (Homo sapiens) (UniProt P07339); test: Inhibition of human cathepsin D using Mca-Gly-Lys-Pro-Ile-Leu-Phe-Phe-Arg-Leu-Lys(Dnp)-D-Arg-NH2 as substrate
Chain of Cathepsin D (Homo sapiens) (P07339 65-162 limits assumed): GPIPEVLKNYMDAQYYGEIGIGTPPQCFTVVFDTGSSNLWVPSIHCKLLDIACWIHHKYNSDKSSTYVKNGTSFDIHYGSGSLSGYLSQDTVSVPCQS
Chain of Cathepsin D (Homo sapiens) (P07339 169-412 limits assumed): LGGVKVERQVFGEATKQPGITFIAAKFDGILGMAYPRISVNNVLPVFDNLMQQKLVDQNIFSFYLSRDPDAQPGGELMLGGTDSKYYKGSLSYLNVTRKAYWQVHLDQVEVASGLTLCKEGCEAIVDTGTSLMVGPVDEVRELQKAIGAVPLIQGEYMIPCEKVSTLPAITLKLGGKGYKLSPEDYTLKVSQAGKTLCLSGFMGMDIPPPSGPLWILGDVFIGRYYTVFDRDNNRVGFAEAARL

Compound: O=S(=O)(c1ccc(Cl)cc1)C1CO1 (stereo not given)
- inhibition [2]: 44%

Compound: O=S(=O)(c1ccc(OC(F)(F)F)cc1)C1CO1 (stereo not given)
- inhibition [2]: 30%

Compound: O=S(=O)(CC1CS1)c1ccccc1 (stereo not given)
- inhibition [2]: inactive

Compound: O=S(=O)(c1cc(Cl)cc(Cl)c1)C1CO1 (stereo not given)
- inhibition [2]: 50%

Compound: O=S(=O)(c1ccccc1)C1OC1c1ccc(F)cc1 (stereo not given)
- inhibition [2]: inactive

Compound: O=S(=O)(c1ccc2ccccc2c1)C1CO1 (stereo not given)
- inhibition [2]: 18%

Second part, led by results:

- Ki [1]: 5 nM
Compound: CC(=O)N[C@@H](CC(C)C)C(=O)N[C@@H](CC(C)C)C(=O)N[C@H](C=O)CCCNC(=N)N [LEUPEPTIN]

- inhibition [2]: 40%
Compound: Cc1cccc(S(=O)(=O)C2CO2)c1 (stereo not given)

- inhibition [2]: 25%
Compound: COc1ccc(OC)c(S(=O)(=O)C2CO2)c1 (stereo not given)

- inhibition [2]: 42%
Compound: Cc1ccc(C)c(S(=O)(=O)C2CO2)c1 (stereo not given)

- inhibition [2]: inactive
Compound: CCCC1OC1S(=O)(=O)c1ccccc1 (stereo not given)

- inhibition [2]: inactive
Compound: O=S(=O)(CC1CO1)c1ccccc1 (stereo not given)

- inhibition [2]: 35%
Compound: COc1cccc(S(=O)(=O)C2CO2)c1 (stereo not given)

- Ki [3]: 86 µM
- inhibition [4]: Active
- Kinact [5]: 2440 M⁻¹ min⁻¹
- Selectivity ratio [6]: 38
- inhibition [7]: Active
- Kinact [8]: 1200 M⁻¹ min⁻¹
- inhibition [9]: Active
- inhibition [10]: inactive
- inhibition [11]: Active
- Selectivity ratio [12]: 1.9
- inhibition [13]: Dose-dependent effect
- inhibition [14]: inactive
- inhibition [16]: Active
- Kinact [17]: 1300 M⁻¹ min⁻¹
- half-life at 2500 µM [18]: 216 min
- inhibition [19]: inactive
- inhibition [20]: Active
- Selectivity ratio [21]: 1.9
- inhibition [22]: Dose-dependent effect
- inhibition [2]: > 98%
- inhibition [23]: inactive
- inhibition [24]: Dose-dependent effect
- inhibition [25]: Active
- Kinact [27]: 0.21 min⁻¹
- Kinact [28]: 65 M⁻¹ min⁻¹
Compound: CCc1ccccc1S(=O)(=O)C1CO1 (stereo not given)
- inhibition [15]: Dose-dependent effect
- inhibition [26]: Active
